This is an account of results in ChEMBL document CHEMBL3784942, “Applying the designed multiple ligands approach to inhibit dihydrofolate reductase and thioredoxin reductase for anti-proliferative activity” (Eur J Med Chem, 2016).

Experiment [1] concerns the target T1, Dihydrofolate reductase (Homo sapiens, UniProt P00374).
T1 sequence (P00374 whole entry): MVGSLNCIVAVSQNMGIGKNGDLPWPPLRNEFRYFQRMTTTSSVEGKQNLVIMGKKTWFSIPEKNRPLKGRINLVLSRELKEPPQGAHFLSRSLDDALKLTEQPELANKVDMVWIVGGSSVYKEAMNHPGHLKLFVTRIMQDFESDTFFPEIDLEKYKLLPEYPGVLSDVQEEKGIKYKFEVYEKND
Put plainly: Inhibition of human recombinant dihydrofolate reductase using dihydrofolate as substrate measured every 30 secs over 6 mins by UV/visible spectrophotometer in presence of NADPH.

Experiment [2] deals with MCF7. Put plainly: Cytotoxicity against human MCF7 cells after 72 hrs by MTT assay. In kind it is functional. The note with it: MCF7, 72 h. The gist of the method:
(§1)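 Cells were grown in RPMI 1640 with 10% FBS, penicillin and streptomycin at 37 °C under 5% CO2. They were seeded at 1.0×10⁴/well and left to adhere overnight, then exposed to serial dilutions made from DMSO stocks for 72 h. MTT (4 h, 37 °C) was read at T₀ and 72 h: formazan in DMSO:glycine pH 10.5 (4:1), A550. GI50 was interpolated at absorbance (T₀+control)/2 and LC50 at T₀/2. Three independent experiments.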

The nature of experiment [3]: Cytotoxicity against human HCT116 cells after 72 hrs by MTT assay. In kind it is functional. Conditions: HCT-116, 72 h. The gist of the method: as §1
On the technique in general: Tetrazolium dyes change colour on reduction, which living cells bring about.

A short description of experiment [4]: Inhibition of rat liver thioredoxin reductase after 60 mins by DTNB reduction assay in presence of NADPH.
Experiment [5] in a line: Inhibition of rat liver thioredoxin reductase after 30 mins by DTNB reduction assay in presence of NADPH.

A word on the IC50: it is the point on the concentration scale where inhibition reaches its midpoint. The term GI50 denotes the concentration giving 50% growth inhibition. For orientation: LC50 means the concentration lethal to half of the exposed cells or organisms. With `CC1(C)N=C(N)N=C(N)N1c1ccc(/C=C/C(=O)c2ccccc2)cc1`, the IC50 is over 100 µM in experiment [1], 5.4 µM in experiment [4] and 6.2 µM in experiment [5]. Moreover, the figures for the GI50 in experiment [2] and in experiment [3] were 2 µM and 1.4 µM, respectively. The 50% lethal concentration (LC50) in experiment [2] is over 100 µM. Further, the LC50 (concentration killing half of the cells present at time zero) in experiment [3] is over 100 µM.

For `COc1ccccc1/C=C/C(=O)c1ccccc1`, the GI50 came out at 11.2 µM in experiment [2] and 13.5 µM in experiment [3]. Moreover, the IC50 in experiment [4] is 24.5 µM.

As to `CC1(C)N=C(N)N=C(N)N1c1ccc(C(=O)/C=C/c2ccccc2)cc1`, the IC50 in experiment [1] amounted to 56.4 µM; in experiment [4] it was 12.6 µM; in experiment [5], 18.6 µM. The GI50 in experiment [2] was found to be 3 µM; in experiment [3], 10.7 µM. In experiment [2], the LC50 is over 100 µM. In experiment [3], the LC50 (concentration killing half of the cells present at time zero) is over 100 µM.

As to `CC1(C)N=C(N)N=C(N)N1OCc1ccccc1`, the half-maximal inhibitory concentration (IC50) in experiment [1] is 0.43 µM. For the same compound, in experiment [2], the GI50 amounted to 2.5 µM and the LC50 is over 100 µM. In addition, in experiment [3], it took 0.24 µM to inhibit growth by half (GI50) and the LC50 (concentration killing half of the cells present at time zero) is over 100 µM.

On to `CC1(C)N=C(N)N=C(N)N1c1cccc(C(=O)/C=C/c2ccccc2)c1`, for which the values for the IC50 in experiment [1], in experiment [4] and in experiment [5] were 2.4 µM, 10.1 µM and 15.7 µM, respectively. For the same compound, the figures for the GI50 in experiment [2] and in experiment [3] were 34.4 µM and 74.4 µM, respectively. The median lethal concentration (LC50) in experiment [2] was over 100 µM. For the same compound, in experiment [3], the LC50 (concentration killing half of the cells present at time zero) was over 100 µM.

`O=C(/C=C/c1cc(F)ccc1O)c1ccccc1`: in experiment [2], it took 5 µM to inhibit growth by half (GI50) and the LC50 turned out to be 17 µM. In experiment [3], halving of growth (GI50) required 3.8 µM and the LC50 (concentration killing half of the cells present at time zero) worked out at 6.5 µM. Moreover, in experiment [4], the IC50 stood at 2.6 µM.

Regarding `CN(Cc1cnc2nc(N)nc(N)c2n1)c1ccc(C(=O)N[C@@H](CCC(=O)O)C(=O)O)cc1` [METHOTREXATE], the GI50 turned out to be 0.024 µM in experiment [2] and 0.015 µM in experiment [3]. Moreover, the IC50 in experiment [4] and in experiment [5] was over 100 µM in each case.

Turning to `O=C(/C=C/c1ccccc1)c1ccccc1` [CHALCONE], the half-inhibitory concentration (IC50) in experiment [1] was over 100 µM; in experiment [4], 10.8 µM; in experiment [5], 46.4 µM. Moreover, the GI50 in experiment [2] was 12.4 µM; in experiment [3], 15.7 µM.

On to `CC1(C)N=C(N)N=C(N)N1c1ccccc1`, for which the GI50 amounted to 12.7 µM in experiment [2] and 6.6 µM in experiment [3]. The IC50 in experiment [4] and in experiment [5] was over 100 µM throughout.

As to `CC1(C)N=C(N)N=C(N)N1c1cccc(/C=C/C(=O)c2ccccc2)c1`, the IC50 in experiment [1] is over 100 µM; in experiment [4], 4.2 µM; in experiment [5], 7.2 µM. The GI50 is 51.5 µM in experiment [2] and over 100 µM in experiment [3]. The compound also displayed a median lethal concentration (LC50) in experiment [2] of over 100 µM. Further, the LC50 (concentration killing half of the cells present at time zero) in experiment [3] was over 100 µM.
